Test results as given in ChEMBL document CHEMBL4325889, “Natural products hybrids: 3,5,4'-Trimethoxystilbene-5,6,7-trimethoxyflavone chimeric analogs as potential cytotoxic agents against diverse human cancer cells” (Eur J Med Chem, 2019).

Columns and labels:
Type in all cases: functional
[1] = test system: MCF7; test: Growth inhibition of human MCF7 cells at 10 uM after 48 hrs by SRB assay relative to control; conditions: MCF7, 48 h, read-out: GI
Summary of the method: (§1)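 Screened at the National Cancer Institute by the standard NCI protocol using the sulforhodamine B assay, which measures cellular protein. Single dose of 10 µM. Result is percent growth inhibition; values above 100% mean cell number fell below the initial population. Values are the average of duplicates.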

[2] = test system: RXF 393; test: Growth inhibition of human RXF393 cells at 10 uM after 48 hrs by SRB assay relative to control; conditions: RXF 393, 48 h, read-out: GI; summary of the method: as §1
[3] = test system: OVCAR-4; test: Growth inhibition of human OVCAR4 cells at 10 uM after 48 hrs by SRB assay relative to control; conditions: OVCAR-4, 48 h, read-out: GI; summary of the method: as §1
[4] = test system: Hs-578T; test: Growth inhibition of human Hs 578T cells at 10 uM after 48 hrs by SRB assay relative to control; conditions: read-out: GI; summary of the method: as §1
[5] = test system: OVCAR-5; test: Growth inhibition of human OVCAR5 cells at 10 uM after 48 hrs by SRB assay relative to control; conditions: OVCAR-5, 48 h, read-out: GI; summary of the method: as §1
[6] = test system: DU-145; test: Growth inhibition of human DU145 cells at 10 uM after 48 hrs by SRB assay relative to control; conditions: DU-145, 48 h, read-out: GI; summary of the method: as §1
[7] = test system: RPMI-8226; test: Growth inhibition of human RPMI8226 cells at 10 uM after 48 hrs by SRB assay relative to control; conditions: RPMI-8226, 48 h, read-out: GI; summary of the method: as §1
[8] = test system: IGROV-1; test: Growth inhibition of human IGROV1 cells at 10 uM after 48 hrs by SRB assay relative to control; conditions: IGROV-1, 48 h, read-out: GI; summary of the method: as §1
[9] = test system: BT-549; test: Growth inhibition of human BT549 cells at 10 uM after 48 hrs by SRB assay relative to control; conditions: BT-549, 48 h, read-out: GI; summary of the method: as §1
[10] = test system: CCRF-CEM; test: Growth inhibition of human CCRF-CEM cells at 10 uM after 48 hrs by SRB assay relative to control; conditions: read-out: GI; summary of the method: as §1
[11] = test system: MOLT-4; test: Growth inhibition of human MOLT4 cells at 10 uM after 48 hrs by SRB assay relative to control; conditions: MOLT-4, 48 h, read-out: GI; summary of the method: as §1
[12] = test system: NCI/ADR-RES; test: Growth inhibition of human NCI/ADR-RES cells at 10 uM after 48 hrs by SRB assay relative to control; conditions: read-out: GI; summary of the method: as §1
[13] = test system: SF-539; test: Growth inhibition of human SF539 cells at 10 uM after 48 hrs by SRB assay relative to control; conditions: SF-539, 48 h, read-out: GI; summary of the method: as §1
[14] = test system: SR; test: Growth inhibition of human SR cells at 10 uM after 48 hrs by SRB assay relative to control; conditions: read-out: GI
Summary of the method: (§2)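 NCI screen against its human cancer cell line panel by the standard NCI protocol, SRB protein stain. Single dose of 10 μM. Percent growth inhibition versus control; values above 100% mean the cell population fell below the starting number. Each value is the mean of duplicates.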

[15] = test system: SW-620; test: Growth inhibition of human SW620 cells at 10 uM after 48 hrs by SRB assay relative to control; conditions: SW-620, 48 h, read-out: GI; summary of the method: as §2
[16] = test system: K562; test: Growth inhibition of human K562 cells at 10 uM after 48 hrs by SRB assay relative to control; conditions: K562, 48 h, read-out: GI; summary of the method: as §1
[17] = test system: UACC-257; test: Growth inhibition of human UACC257 cells at 10 uM after 48 hrs by SRB assay relative to control; conditions: UACC-257, 48 h, read-out: GI; summary of the method: as §2
[18] = test system: MDA-MB-468; test: Growth inhibition of human MDA-MB-468 cells at 10 uM after 48 hrs by SRB assay relative to control; conditions: MDA-MB-468, 48 h, read-out: GI; summary of the method: as §1
[19] = test system: SK-MEL-2; test: Growth inhibition of human SK-MEL-2 cells at 10 uM after 48 hrs by SRB assay relative to control; conditions: SK-MEL-2, 48 h, read-out: GI; summary of the method: as §1
[20] = test system: SNB-75; test: Growth inhibition of human SNB75 cells at 10 uM after 48 hrs by SRB assay relative to control; conditions: SNB-75, 48 h, read-out: GI; summary of the method: as §2
[21] = test system: SF-295; test: Growth inhibition of human SF295 cells at 10 uM after 48 hrs by SRB assay relative to control; conditions: SF-295, 48 h, read-out: GI; summary of the method: as §1
[22] = test system: HL-60(TB); test: Growth inhibition of human HL-60(TB) cells at 10 uM after 48 hrs by SRB assay relative to control; conditions: HL-60, 48 h, read-out: GI
Summary of the method: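 Run at NCI under its standard single-dose protocol against a leukemia cell panel. Cells were exposed to 10 µM; growth was read by sulforhodamine B staining of cellular protein and expressed as % growth inhibition versus untreated control. Values above 100% mean the cell population fell below the starting count (cytocidal). Each value is the average of duplicates.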

[23] = test system: LOX IMVI; test: Growth inhibition of human LOXIMVI cells at 10 uM after 48 hrs by SRB assay relative to control; conditions: read-out: GI; summary of the method: as §1
[24] = test system: OVCAR-3; test: Growth inhibition of human OVCAR3 cells at 10 uM after 48 hrs by SRB assay relative to control; conditions: OVCAR-3, 48 h, read-out: GI; summary of the method: as §1
[25] = test system: SK-MEL-28; test: Growth inhibition of human SK-MEL-28 cells at 10 uM after 48 hrs by SRB assay relative to control; conditions: SK-MEL-28, 48 h, read-out: GI; summary of the method: as §1
[26] = test system: SK-MEL-5; test: Growth inhibition of human SK-MEL-5 cells at 10 uM after 48 hrs by SRB assay relative to control; conditions: SK-MEL-5, 48 h, read-out: GI; summary of the method: as §1
[27] = test system: CAKI-1; test: Growth inhibition of human Caki1 cells at 10 uM after 48 hrs by SRB assay relative to control; conditions: CAKI-1, 48 h, read-out: GI; summary of the method: as §1
[28] = test system: NCI-H23; test: Growth inhibition of human NCI-H23 cells at 10 uM after 48 hrs by SRB assay relative to control; conditions: NCI-H23, 48 h, read-out: GI; summary of the method: as §1
[29] = test system: NCI-H522; test: Growth inhibition of human NCI-H522 cells at 10 uM after 48 hrs by SRB assay relative to control; conditions: NCI-H522, 48 h, read-out: GI; summary of the method: as §1
[30] = test system: U-251; test: Growth inhibition of human U251 cells at 10 uM after 48 hrs by SRB assay relative to control; conditions: U-251, 48 h, read-out: GI; summary of the method: as §2
[31] = test system: HCC 2998; test: Growth inhibition of human HCC2998 cells at 10 uM after 48 hrs by SRB assay relative to control; conditions: HCC 2998, 48 h, read-out: GI; summary of the method: as §1
[32] = test system: PC-3; test: Growth inhibition of human PC3 cells at 10 uM after 48 hrs by SRB assay relative to control; conditions: PC-3, 48 h, read-out: GI; summary of the method: as §1
[33] = test system: HOP-92; test: Growth inhibition of human HOP92 cells at 10 uM after 48 hrs by SRB assay relative to control; conditions: HOP-92, 48 h, read-out: GI; summary of the method: as §1

Compound	inhibition of growth at 10 µM [1] [%]	inhibition of growth at 10 µM [2] [%]	inhibition of growth at 10 µM [3] [%]	inhibition of growth at 10 µM [4] [%]	inhibition of growth at 10 µM [5] [%]	inhibition of growth at 10 µM [6] [%]	inhibition of growth at 10 µM [7] [%]	inhibition of growth at 10 µM [8] [%]	inhibition of growth at 10 µM [9] [%]	inhibition of growth at 10 µM [10] [%]	inhibition of growth at 10 µM [11] [%]	inhibition of growth at 10 µM [12] [%]	inhibition of growth at 10 µM [13] [%]	inhibition of growth at 10 µM [14] [%]	inhibition of growth at 10 µM [15] [%]	inhibition of growth at 10 µM [16] [%]	inhibition of growth at 10 µM [17] [%]	inhibition of growth at 10 µM [18] [%]	inhibition of growth at 10 µM [19] [%]	inhibition of growth at 10 µM [20] [%]	also measured
COc1cc2oc(-c3cccc(NC(=O)c4ccc5c(c4)OCO5)c3)cc(=O)c2c(OC)c1OC	56.4	53.5	41.9	54.8	6.14	47.1	154	53	58.6	112	97.1	42.4	43	88.5	36	82.6	22.7	24.5	37.6	32.6	inhibition of growth at 10 µM [21]: 46.1%; inhibition of growth at 10 µM [22]: 65.4%; inhibition of growth at 10 µM [23]: 60.5%; inhibition of growth at 10 µM [24]: 47%; inhibition of growth at 10 µM [25]: 44.9%; inhibition of growth at 10 µM [26]: 83.6%; inhibition of growth at 10 µM [27]: 22.9%; inhibition of growth at 10 µM [28]: 47.1%; inhibition of growth at 10 µM [29]: 63.3%; inhibition of growth at 10 µM [30]: 67.5%; inhibition of growth at 10 µM [31]: 46.9%; inhibition of growth at 10 µM [32]: 112%; inhibition of growth at 10 µM [33]: 106%
COc1cc2oc(-c3cccc(C(=O)Nc4ccccc4)c3)cc(=O)c2c(O)c1OC	21.9	43.5	120	88.9	5.59	34.4	16.5	14.6	39.9	-0.19	0.26	20.9	80.6	4.29	5.67	2.93	15.7	30.6	35	78.2	inhibition of growth at 10 µM [21]: 30%; inhibition of growth at 10 µM [22]: 7.3%; inhibition of growth at 10 µM [23]: 11.9%; inhibition of growth at 10 µM [24]: 29.9%; inhibition of growth at 10 µM [25]: 12.6%; inhibition of growth at 10 µM [26]: 28.3%; inhibition of growth at 10 µM [27]: 51.1%; inhibition of growth at 10 µM [28]: 13.1%; inhibition of growth at 10 µM [29]: 8.74%; inhibition of growth at 10 µM [30]: 63.1%; inhibition of growth at 10 µM [31]: 10.3%; inhibition of growth at 10 µM [32]: 29%; inhibition of growth at 10 µM [33]: 94.7%
COc1ccccc1NC(=O)c1cccc(-c2cc(=O)c3c(OC)c(OC)c(OC)cc3o2)c1	28.4	29.3	19.4	60	18.6	29.6	73.7	27.5	44.9	48.3	38.7	46.7	30.5	32.4	12.2	51.2	-6.14	24.3	14.4	30.1	inhibition of growth at 10 µM [21]: 38.2%; inhibition of growth at 10 µM [22]: 10.1%; inhibition of growth at 10 µM [23]: 52.1%; inhibition of growth at 10 µM [24]: 47.5%; inhibition of growth at 10 µM [25]: 24.6%; inhibition of growth at 10 µM [26]: 58.4%; inhibition of growth at 10 µM [27]: 43%; inhibition of growth at 10 µM [28]: 34%; inhibition of growth at 10 µM [29]: 56.5%; inhibition of growth at 10 µM [30]: 11%; inhibition of growth at 10 µM [31]: 13.6%; inhibition of growth at 10 µM [32]: 43.6%; inhibition of growth at 10 µM [33]: 62.5%
